Assay results: ChEMBL document CHEMBL2069278, “Novel substituted benzothiophene and thienothiophene carboxanilides and quinolones: synthesis, photochemical synthesis, DNA-binding properties, antitumor evaluation and 3D-derived QSAR analysis” (J Med Chem, 2012)
Calls of active or inactive are those of the source. No cut-off for these calls is given here.

Experiments:
MOLT-4 = assay: Cytotoxicity against human MOLT4 cells after 72 hrs by MTT assay; assay type: functional, cell-based; settings: MOLT-4, 72 h
Procedure, shortened: (§1)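 Cells seeded on day 0 at 1 × 10^4 to 3 × 10^4 cells/mL (adherent lines in DMEM, MOLT-4 in suspension in RPMI, 10% FBS, 37 °C, 5% CO2); 10-fold dilutions 10−8–10−4 M for 72 h; MTT, OD 570 nm; percentage growth versus time-zero and control; IC50 by linear regression; quadruplicate, at least two experiments.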

HCT-116 [1] = assay: Cytotoxicity against human HCT116 cells after 72 hrs by MTT assay; assay type: functional, cell-based; settings: HCT-116, 72 h; procedure, shortened: as §1
SW-620 = assay: Cytotoxicity against human SW620 cells after 72 hrs by MTT assay; assay type: functional, cell-based; settings: SW-620, 72 h; procedure, shortened: as §1
MCF7 = assay: Cytotoxicity against human MCF7 cells after 72 hrs by MTT assay; assay type: functional, cell-based; settings: MCF7, 72 h; procedure, shortened: as §1
NCI-H460 = assay: Cytotoxicity against human H460 cells after 72 hrs by MTT assay; assay type: functional, cell-based; settings: NCI-H460, 72 h; procedure, shortened: as §1
Nucleic Acid [2] = assay: Binding affinity to calf thymus DNA assessed as change in melting temperature at drug/base pair ratio of 0.025 by UV-visible spectrophotometric analysis; assay type: nucleic-acid assay; settings: Bos taurus
Procedure, shortened: (§2)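 Melting: 20 μM CT-DNA or poly(dAdT)2 alone or with compound (drug/base pair ratio 0.01−0.5) in BPE buffer (6 mM Na2HPO4, 2 mM NaH2PO4, 1 mM EDTA, pH 7.1); A260 read each minute from 20 to 100 °C at 1 °C/min; Tm from midpoint of hyperchromic transition (first-derivative plots); ΔTm = Tm[drug+DNA] − Tm[DNA alone].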

Nucleic Acid [3] = assay: Binding affinity to calf thymus DNA assessed as change in melting temperature at drug/base pair ratio of 0.01 by UV-visible spectrophotometric analysis; assay type: nucleic-acid assay; settings: Bos taurus; procedure, shortened: as §2
Nucleic Acid [4] = assay: Binding affinity to radiolabeled Pvu2 DNA after 15 mins by Dnase1 footprinting assay; assay type: nucleic-acid assay
Procedure, shortened: (§3)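 265 bp EcoRI/PvuII pBluescript fragment, 3′-end labeled with α-[32P]dATP by Klenow. Compounds at increasing concentrations pre-equilibrated with DNA 15 min at 37 °C, then DNase I (final 0.002 unit/mL) in 20 mM NaCl, 2 mM MgCl2, 2 mM MnCl2, pH 7.3, 4 min digestion; products resolved on denaturing 8% polyacrylamide/8 M urea gel, G-track for base positions.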

[5] = molecular target: DNA topoisomerase 2-alpha (Homo sapiens) (UniProt P11388); assay: Inhibition of human topoisomerase 2-mediated DNA cleavage at 50 uM incubated for 45 mins followed by enzyme addition measured after 30 mins by agarose gel electrophoresis
DNA topoisomerase 2-alpha (Homo sapiens), sequence (P11388 whole entry): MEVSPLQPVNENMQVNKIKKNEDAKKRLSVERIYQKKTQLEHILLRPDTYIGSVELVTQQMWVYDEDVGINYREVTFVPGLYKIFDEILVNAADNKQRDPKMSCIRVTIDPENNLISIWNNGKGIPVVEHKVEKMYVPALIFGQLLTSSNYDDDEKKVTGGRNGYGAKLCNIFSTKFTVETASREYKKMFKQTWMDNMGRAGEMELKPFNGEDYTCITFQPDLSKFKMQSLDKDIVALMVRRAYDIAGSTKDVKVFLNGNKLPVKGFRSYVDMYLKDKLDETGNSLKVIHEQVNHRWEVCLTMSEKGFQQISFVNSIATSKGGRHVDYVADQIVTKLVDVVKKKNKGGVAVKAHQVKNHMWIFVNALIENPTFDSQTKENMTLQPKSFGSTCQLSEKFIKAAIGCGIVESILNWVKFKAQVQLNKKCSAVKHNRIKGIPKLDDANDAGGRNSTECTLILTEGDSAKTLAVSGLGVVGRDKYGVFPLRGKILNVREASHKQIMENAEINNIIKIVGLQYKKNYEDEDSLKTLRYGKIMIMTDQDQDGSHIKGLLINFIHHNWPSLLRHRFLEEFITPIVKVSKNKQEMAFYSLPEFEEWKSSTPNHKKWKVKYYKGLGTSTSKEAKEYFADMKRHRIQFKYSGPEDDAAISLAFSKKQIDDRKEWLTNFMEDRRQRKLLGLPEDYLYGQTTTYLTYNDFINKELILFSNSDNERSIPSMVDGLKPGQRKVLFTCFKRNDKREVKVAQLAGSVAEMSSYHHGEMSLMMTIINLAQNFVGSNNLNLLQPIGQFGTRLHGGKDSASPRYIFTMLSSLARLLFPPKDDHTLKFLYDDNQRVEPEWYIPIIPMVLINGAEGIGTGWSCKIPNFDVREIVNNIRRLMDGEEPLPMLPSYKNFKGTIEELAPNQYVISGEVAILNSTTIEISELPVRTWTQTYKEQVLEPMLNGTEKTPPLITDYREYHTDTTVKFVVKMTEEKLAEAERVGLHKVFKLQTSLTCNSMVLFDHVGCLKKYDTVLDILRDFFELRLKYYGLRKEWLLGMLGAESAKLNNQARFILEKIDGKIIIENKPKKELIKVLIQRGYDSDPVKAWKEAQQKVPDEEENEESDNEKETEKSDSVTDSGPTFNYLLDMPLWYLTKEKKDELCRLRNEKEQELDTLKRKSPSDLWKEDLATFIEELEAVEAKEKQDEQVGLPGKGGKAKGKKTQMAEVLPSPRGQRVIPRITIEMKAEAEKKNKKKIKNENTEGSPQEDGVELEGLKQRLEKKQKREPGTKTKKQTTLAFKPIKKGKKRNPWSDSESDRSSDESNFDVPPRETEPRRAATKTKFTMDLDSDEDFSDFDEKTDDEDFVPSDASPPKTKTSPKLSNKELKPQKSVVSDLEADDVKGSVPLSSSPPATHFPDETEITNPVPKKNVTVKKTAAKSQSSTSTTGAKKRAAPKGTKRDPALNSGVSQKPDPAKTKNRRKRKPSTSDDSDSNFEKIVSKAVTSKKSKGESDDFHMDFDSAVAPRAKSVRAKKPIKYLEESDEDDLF
Procedure, shortened: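 Compounds (50 μM) incubated with 350 ng supercoiled pUC19 before topoisomerase II addition; gel quantified for percentage poisoning normalized to etoposide at the same concentration.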

Nucleic Acid [6] = assay: Binding affinity to calf thymus DNA assessed as change in melting temperature at drug/base pair ratio of 0.1 by UV-visible spectrophotometric analysis; assay type: nucleic-acid assay; settings: Bos taurus; procedure, shortened: as §2
Nucleic Acid [7] = assay: Binding affinity to AT rich site of Pvu2 DNA by densitometric analysis; assay type: nucleic-acid assay; procedure, shortened: as §3
Nucleic Acid [8] = assay: Binding affinity to calf thymus DNA assessed as change in melting temperature at drug/base pair ratio of 0.25 by UV-visible spectrophotometric analysis; assay type: nucleic-acid assay; settings: Bos taurus; procedure, shortened: as §2
[9] = molecular target: T1, DNA topoisomerase 1 (Homo sapiens) (UniProt P11387); assay: Inhibition of human topoisomerase 1-mediated supercoiled pUC19 plasmid DNA relaxation at 0.5 to 2 uM incubated for 45 mins followed by enzyme addition measured after 30 mins by agarose gel electrophoresis
T1 sequence (whole entry): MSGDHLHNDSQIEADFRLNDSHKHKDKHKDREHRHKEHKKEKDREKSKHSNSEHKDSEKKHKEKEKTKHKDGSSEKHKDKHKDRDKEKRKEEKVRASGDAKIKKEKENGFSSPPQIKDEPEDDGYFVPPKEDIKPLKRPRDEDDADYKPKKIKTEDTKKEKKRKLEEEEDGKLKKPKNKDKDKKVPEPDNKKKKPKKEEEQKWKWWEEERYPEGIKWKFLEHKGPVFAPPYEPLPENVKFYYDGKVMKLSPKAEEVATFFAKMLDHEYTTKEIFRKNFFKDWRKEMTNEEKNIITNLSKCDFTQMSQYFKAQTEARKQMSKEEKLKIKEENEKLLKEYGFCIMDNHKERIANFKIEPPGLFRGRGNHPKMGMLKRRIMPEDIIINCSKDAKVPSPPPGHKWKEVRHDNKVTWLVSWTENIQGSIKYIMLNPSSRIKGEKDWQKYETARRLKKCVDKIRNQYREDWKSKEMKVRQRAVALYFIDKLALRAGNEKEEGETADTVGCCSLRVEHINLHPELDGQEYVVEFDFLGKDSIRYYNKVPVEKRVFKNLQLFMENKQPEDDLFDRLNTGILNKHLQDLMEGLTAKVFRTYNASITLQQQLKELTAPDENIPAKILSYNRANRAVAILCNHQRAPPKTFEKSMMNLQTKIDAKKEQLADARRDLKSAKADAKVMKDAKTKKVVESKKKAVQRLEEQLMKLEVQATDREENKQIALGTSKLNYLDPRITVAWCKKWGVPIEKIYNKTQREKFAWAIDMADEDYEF
Procedure, shortened: (§4)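 Graded compound concentrations preincubated with supercoiled pUC19, then 4 units human topoisomerase I, 37 °C for 45 min in relaxation buffer; stopped with 0.25% SDS and 250 μg/mL proteinase K, 30 min at 50 °C; 1% agarose gel without ethidium bromide, 2 h at 120 V in TBE, then stained with ethidium bromide.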

Nucleic Acid [10] = assay: Binding affinity to calf thymus DNA assessed as DNA intercalation at 50 uM by circular dichroism spectra analysis; assay type: nucleic-acid assay; settings: Bos taurus
Procedure, shortened: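 CD: 50 μM compound with 200 μM CT-DNA in BPE buffer, alone or plus 10 or 100 mM NaCl; spectra 480–230 nm, 10 mm quartz cell, 20 °C; compound without DNA as control for intrinsic CD.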

Nucleic Acid [11] = assay: Binding affinity to calf thymus DNA assessed as change in melting temperature at drug/base pair ratio of 0.5 by UV-visible spectrophotometric analysis; assay type: nucleic-acid assay; settings: Bos taurus; procedure, shortened: as §2
[12] = molecular target: T1, DNA topoisomerase 1 (Homo sapiens); assay: Inhibition of human topoisomerase 1-mediated supercoiled pUC19 plasmid DNA relaxation at 50 uM incubated for 45 mins followed by enzyme addition measured after 30 mins by agarose gel electrophoresis; procedure, shortened: as §4
HCT-116 [13] = assay: Induction of cell cycle arrest in human HCT116 cells assessed as accumulation at G1 phase at 1 to 5 uM by propidium iodide based flow cytometry; assay type: functional; settings: TDE = time-dependent effect
Procedure, shortened: (§5)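 HCT116 cells (2 × 10^5 per well) treated after 24 h with 1 or 5 μM for 24 and 48 h; floating and attached cells pooled, fixed in 70% ethanol, stained with 50 μg/mL propidium iodide plus RNase A; 20 000 events by flow cytometry; phase percentages from DNA histograms; duplicate, repeated at least twice.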

HCT-116 [14] = assay: Induction of cell cycle arrest in human HCT116 cells assessed as accumulation at G2/M phase at 1 to 5 uM by propidium iodide based flow cytometry; assay type: functional; settings: TDE = time-dependent effect; procedure, shortened: as §5
HCT-116 [15] = assay: Induction of cell cycle arrest in human HCT116 cells assessed as accumulation at G1 phase after 24 to 48 hrs by propidium iodide based flow cytometry; assay type: functional; procedure, shortened: as §5
HCT-116 [16] = assay: Induction of cell cycle arrest in human HCT116 cells assessed as accumulation at G2/M phase after 24 to 48 hrs by propidium iodide based flow cytometry; assay type: functional; procedure, shortened: as §5
[17] = molecular target: T1, DNA topoisomerase 1 (Homo sapiens); assay: Inhibition of human topoisomerase 1-mediated DNA cleavage at 10 uM incubated for 45 mins followed by enzyme addition measured after 30 mins by agarose gel electrophoresis
Procedure, shortened: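 Topo I cleavage run like the relaxation assay (pUC19, 4 units human topoisomerase I, 37 °C, 45 min; SDS/proteinase K stop), but samples run on 1% agarose gel containing ethidium bromide; camptothecin 20 μM as poisoning control.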

Compound | IC50 (MOLT-4) | IC50 (HCT-116 [1]) | IC50 (SW-620) | IC50 (MCF7) | IC50 (NCI-H460) | inhibition [5] | further results
Cc1ccc2c(c1)sc1c(=O)[nH]c3ccc(C(=O)NCCCN(C)C)cc3c12 | 1000 nM | 1000 nM | 400 nM | 2000 nM | 2000 nM |  | 
Cn1c(=O)c2sc3ccccc3c2c2cc(C#N)ccc21 | 8700 nM | > 10000 nM | > 10000 nM | > 10000 nM | > 10000 nM |  | 
CN(C)CCCNC(=O)c1ccc2[nH]c(=O)c3sc4cc(Br)ccc4c3c2c1 | 1000 nM | 400 nM | 400 nM | 2000 nM | 2000 nM |  | 
CN(C)CCCNC(=O)c1ccc(NC(=O)c2sc3cc(Br)ccc3c2Cl)cc1 | 2000 nM | 2000 nM | 2000 nM | 2000 nM | 2000 nM |  | 
O=c1[nH]c2ccc(C3=NCCN3)cc2c2c1sc1cc(C3=NCCN3)ccc12 | 3000 nM | ≥ 10000 nM | ≥ 10000 nM | ≥ 10000 nM | ≥ 10000 nM | Active | ΔTm (Nucleic Acid [2]): 0 °C; ΔTm (Nucleic Acid [3]): 0 °C; Activity (Nucleic Acid [4]): Active; ΔTm (Nucleic Acid [6]): 15.7 °C; Activity (Nucleic Acid [7]): inactive; ΔTm (Nucleic Acid [8]): 22.4 °C; inhibition [9]: Active
CCOC(=O)c1ccc2c(c1)sc1c(=O)[nH]c3ccc(C(=O)NCCCN(C)C)cc3c12 | 1000 nM | 2000 nM | 1000 nM | 3000 nM | 3000 nM |  | 
O=C(Nc1ccccc1)c1sc2cc(C3=NCCN3)ccc2c1Cl | 2000 nM | 2800 nM | 1300 nM | 2000 nM | 1400 nM | Active | Activity (Nucleic Acid [10]): inactive; Activity (Nucleic Acid [4]): Active; Activity (Nucleic Acid [7]): inactive; ΔTm (Nucleic Acid [8]): 3 °C; ΔTm (Nucleic Acid [11]): 3.8 °C; inhibition [12]: Active
Cn1c(=O)c2sc3sccc3c2c2cc(C3=NCCN3)ccc21 | 2000 nM | 1000 nM | 300 nM | 2000 nM | 1000 nM |  | 
O=c1[nH]c2ccc(C3=NCCN3)cc2c2c1sc1ccccc12 | 800 nM | 900 nM | 700 nM | 1400 nM | 1600 nM | Active | ΔTm (Nucleic Acid [2]): 0.9 °C; ΔTm (Nucleic Acid [3]): 0 °C; Activity (Nucleic Acid [4]): Active; Activity (HCT-116 [13]): tde; Activity (HCT-116 [14]): tde; Activity (HCT-116 [15]): Dose-dependent effect; Activity (HCT-116 [16]): Dose-dependent effect; ΔTm (Nucleic Acid [6]): 4.9 °C; Activity (Nucleic Acid [7]): inactive; ΔTm (Nucleic Acid [8]): 18 °C; inhibition [9]: Active
CN(C)CCCNC(=O)c1ccc2[nH]c(=O)c3sc4cc([N+](=O)[O-])ccc4c3c2c1 | 2000 nM | 2000 nM | 2000 nM | 3000 nM | 23000 nM |  | 
Cn1c(=O)c2sc3ccccc3c2c2cc(C3=NCCN3)ccc21 | 400 nM | 400 nM | 200 nM | 1300 nM | 600 nM | inactive | Activity (Nucleic Acid [4]): Active; Activity (HCT-116 [13]): tde; Activity (HCT-116 [14]): tde; Activity (HCT-116 [15]): Dose-dependent effect; Activity (HCT-116 [16]): Dose-dependent effect; Activity (Nucleic Acid [7]): inactive; ΔTm (Nucleic Acid [8]): 10.7 °C; ΔTm (Nucleic Acid [11]): 15.6 °C; inhibition [9]: Active
COc1cc([C@@H]2c3cc4c(cc3[C@@H](O[C@@H]3O[C@@H]5CO[C@@H](C)O[C@H]5[C@H](O)[C@H]3O)[C@H]3COC(=O)[C@H]23)OCO4)cc(OC)c1O |  |  |  |  |  | Active | 
Cn1c(=O)c2sc3sccc3c2c2cc(C#N)ccc21 | 4800 nM | > 10000 nM | > 10000 nM | > 10000 nM | > 10000 nM |  | 
CN(C)CCCNC(=O)c1ccc(NC(=O)c2sc3cc([N+](=O)[O-])ccc3c2Cl)cc1 | 2000 nM | 2000 nM | 1000 nM | 2000 nM | 2000 nM |  | 
Cn1c(=O)c2sc3cc(C#N)ccc3c2c2ccccc21 | ≥ 10000 nM | > 10000 nM | > 10000 nM | > 10000 nM | > 10000 nM |  | 
O=c1[nH]c2ccccc2c2c1sc1cc(C3=NCCN3)ccc12 | 800 nM | 1300 nM | 1200 nM | 1500 nM | 1200 nM | Active | Activity (Nucleic Acid [4]): Active; inhibition [17]: Active; Activity (Nucleic Acid [7]): inactive; ΔTm (Nucleic Acid [8]): 11 °C; ΔTm (Nucleic Acid [11]): 14.6 °C; inhibition [9]: Active
CN(C)CCCNC(=O)c1ccc2[nH]c(=O)c3sc4ccccc4c3c2c1 | 1000 nM | 1000 nM | 1000 nM | 2000 nM | 2000 nM |  | 
CCOC(=O)c1ccc2c(Cl)c(C(=O)Nc3ccc(C(=O)NCCCN(C)C)cc3)sc2c1 | 2000 nM | 3000 nM | 2000 nM | 5000 nM | 2000 nM |  | 
CN(C)CCCNC(=O)c1ccc(NC(=O)c2sc3ccccc3c2Cl)cc1 |  | 7000 nM |  | 7000 nM | 3000 nM |  | 
Cc1ccc2c(Cl)c(C(=O)Nc3ccc(C(=O)NCCCN(C)C)cc3)sc2c1 | 2000 nM | 3000 nM | 2000 nM | 3000 nM | 2000 nM |  | 
